These results are taken from ChEMBL document CHEMBL3526127, “Absorption, elimination, and metabolism of CS-1036, a novel α-amylase inhibitor in rats and monkeys, and the relationship between gastrointestinal distribution and suppression of glucose absorption” (Drug Metab Dispos, 2013).

The structures appear in SMILES notation.

Series [1] is described as follows: Drug excretion in F344 rat expired air at 1 mg/kg, iv administered as single dose after 0 to 48 hrs by scintillation counting method. It counts as ADME, organism-based. Conditions: in vivo. Details: dose 1 mg/kg, route intravenous. In a few lines: (§1)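 Fasted F344 rats (152–156 g iv via tail vein; 154–159 g oral; n = 4) received [14C]-labelled drug at 1 mg/kg (41.9 µCi/kg). Animals were kept in metabolic cages; urine and feces were collected to 168 h, and expired CO2 was trapped in 2-aminoethanol/2-methoxyethanol (1:1) to 48 h. Samples were counted by liquid scintillation (feces homogenized). Results are % of dose, mean ± S.D.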

The nature of series [2]: Drug excretion in F344 rat urine at 1 mg/kg, iv administered as single dose after 0 to 168 hrs by scintillation counting method. The series is classed as ADME, organism-based. Further details: dose 1 mg/kg, route intravenous. Conditions: in vivo. In a few lines:
as §1

Series [3] can be described thus: Drug excretion in F344 rat feces at 1 mg/kg, po administered as single dose after 0 to 48 hrs by scintillation counting method. Conditions: in vivo. Details: dose 1 mg/kg, route oral. It counts as ADME, organism-based. In a few lines:
as §1

The nature of series [4]: Drug excretion in F344 rat expired air at 1 mg/kg, po administered as single dose after 0 to 48 hrs by scintillation counting method. Details: dose 1 mg/kg, route oral. Conditions: in vivo. The series is classed as ADME, organism-based. Summed up:
as §1

The test system of another series is Ileum. The series is described as follows: Drug distribution in F344 rat ileum at 1 mg/kg, po administered as single dose after 2 hrs by scintillation counting method. It counts as ADME, organism-based. Details: dose 1 mg/kg, route oral. Conditions: in vivo. In a few lines: (§2)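 [14C]-labelled drug (1 mg/kg, 42.4 µCi/kg) was given orally to fasted F344 rats (148–168 g, n = 3). Contents of stomach, duodenum+jejunum, ileum and cecum were washed out with water at 0.5–8 h, homogenized, solubilized and counted by liquid scintillation. Results are % of dose, mean ± S.D.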

Series [5] can be described thus: Drug distribution in F344 rat cecum at 1 mg/kg, po administered as single dose after 2 hrs by scintillation counting method. The series is classed as ADME, organism-based, Caecum. Further details: dose 1 mg/kg, route oral. Conditions: in vivo. In a few lines:
as §2

Series [6] in a line: Drug metabolism in F344 rat feces assessed as 1,4-dideoxy-1,4-imino-D-arabinitol formation by LC-MS/MS method. The series is classed as ADME, tissue-based.
Series [7] is described as follows: Drug metabolism in F344 rat feces assessed as N-acetylated 1,4-dideoxy-1,4-imino-D-arabinitol formation by LC-MS/MS method. It counts as ADME, tissue-based.
For series [8], the system named is Plasma. The experiment in a line: Drug metabolism in po dosed F344 rat plasma by LC-MS/MS method. The series is classed as ADME, organism-based. Conditions: in vivo.
Another series relates to Cynomolgus monkey. The series is described as follows: Drug excretion in cynomolgus monkey assessed as drug level found during cage washing at 3 mg/kg, iv administered as single dose after 0 to 336 hrs by scintillation counting method. It counts as ADME, organism-based, Macaca fascicularis. Further details: dose 3 mg/kg, route intravenous. Conditions: in vivo. In a few lines:
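Fasted cynomolgus monkeys (n = 4) received [14C]-labelled drug at 3 mg/kg, iv via saphenous vein (191 µCi/kg) or orally by stomach catheter (156.5 µCi/kg). Urine, feces and water cage-wash were collected to 336 h. Samples were counted by liquid scintillation; feces were homogenized in 4-fold water. Results are % of dose, mean ± S.D.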

The test system of series [9] is Plasma. The series is described as follows: Drug metabolism in po dosed monkey plasma by LC-MS/MS method. Conditions: cynomolgus monkey, in vivo.
A short description of series [10]: Oral bioavailability in F344 rat at 0.3 mg/kg administered as single dose by LC-MS/MS method. Conditions: in vivo. The series is classed as ADME, organism-based. In a few lines: (§3)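 Male F344 rats (146–185 g) and male cynomolgus monkeys (3.48–4.29 kg), n = 4 each, fasted overnight, received single iv or oral doses of 0.3, 1.0, 3.0 or 10.0 mg/kg. Monkeys had 2-week washouts between doses. Plasma was sampled to 48 h and assayed by LC-MS/MS with deuterated internal standard. Noncompartmental analysis: tmax observed; t1/2 by regression on ≥3 terminal log points; Vss = dose·AUMC/(AUC0–inf)²; Foral = oral/iv AUC0–inf at the same dose.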

Series [11] is described as follows: Oral bioavailability in F344 rat at 10 mg/kg administered as single dose by LC-MS/MS method. It counts as ADME, organism-based. Conditions: in vivo. In a few lines: as §3
Series [12] can be described thus: AUClast in cynomolgus monkey at 0.3 mg/kg, iv administered as single dose by LC-MS/MS method. Conditions: plasma. It counts as ADME, organism-based, Macaca fascicularis. Details: time 0 - last, dose 0.3 mg/kg, route intravenous. In a few lines:
(§4)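 Fasted male F344 rats (146–185 g) or male cynomolgus monkeys (3.48–4.29 kg), n = 4 per dose, given single iv or oral dose of 0.3, 1.0, 3.0 or 10.0 mg/kg; monkeys dosed with 2-week washouts. Blood sampled to 48 h; plasma stored frozen. LC-MS/MS with deuterated internal standard. Noncompartmental analysis: AUClast by trapezoidal rule; AUC0–inf = AUClast + Ctz/terminal rate constant; mean ± S.D.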

A short description of series [13]: Half life in F344 rat at 3 mg/kg, iv administered as single dose by LC-MS/MS method. It counts as ADME, organism-based. Further details: dose 3 mg/kg, route intravenous. Conditions: in vivo. Summed up:
as §3

Series [14] in a line: Cmax in F344 rat at 10 mg/kg, po administered as single dose by LC-MS/MS method. It counts as ADME, organism-based. Further details: dose 10 mg/kg, route oral. Conditions: in vivo.
In another series the test system is Rattus norvegicus. The series is described as follows: Reduction in plasma glucose in starch loaded po dosed ZDF rat. It counts as functional. In a few lines:
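Male ZDF rats were acclimatized to 10 weeks of age and fasted overnight (n = 8 per group). They were given oral compound (0–0.1 mg/kg) in starch suspension (2 g/kg); a nonstarch control received water at 10 ml/kg. Plasma glucose was measured at −15 min (taken as baseline) and at 0.5, 1, 2 and 4 h with an automatic analyzer. ΔAUC of glucose change was calculated by the trapezoidal rule. ED50 came from a sigmoid Emax model bounded by the starch and nonstarch controls, and groups were compared by Dunnett test.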

Series [15] in a line: Volume of distribution at steady state in cynomolgus monkey at 1 mg/kg, iv administered as single dose by LC-MS/MS method. It counts as ADME, organism-based, Macaca fascicularis. Details: dose 1 mg/kg, route intravenous. Conditions: in vivo, read-out: Vdss. In a few lines:
as §3

Series [16] is described as follows: Volume of distribution at steady state in cynomolgus monkey at 3 mg/kg, iv administered as single dose by LC-MS/MS method. The series is classed as ADME, organism-based, Macaca fascicularis. Conditions: in vivo, read-out: Vdss. Further details: dose 3 mg/kg, route intravenous. In a few lines: as §3
A short description of series [17]: Tmax in F344 rat at 3 mg/kg, po administered as single dose by LC-MS/MS method. Further details: dose 3 mg/kg, route oral. Conditions: in vivo. The series is classed as ADME, organism-based. In a few lines:
as §3

A short description of series [18]: Tmax in F344 rat at 0.3 mg/kg, po administered as single dose by LC-MS/MS method. It counts as ADME, organism-based. Details: dose 0.3 mg/kg, route oral. Conditions: in vivo. Summed up: as §3
Series [19] in a line: AUC (0 to infinity) in F344 rat at 1 mg/kg, iv administered as single dose by LC-MS/MS method. The series is classed as ADME, organism-based. Details: time infinity, dose 1 mg/kg, route intravenous. Conditions: plasma. Summed up:
as §4

A short description of series [20]: AUC (0 to infinity) in F344 rat at 3 mg/kg, iv administered as single dose by LC-MS/MS method. Details: time infinity, dose 3 mg/kg, route intravenous. The series is classed as ADME, organism-based. Conditions: plasma. Summed up: as §4
A short description of series [21]: AUC (0 to infinity) in F344 rat at 3 mg/kg, po administered as single dose by LC-MS/MS method. It counts as ADME, organism-based. Details: time infinity, dose 3 mg/kg, route oral. Conditions: plasma. Summed up:
as §4

The nature of series [22]: AUC (0 to infinity) in F344 rat at 1 mg/kg, po administered as single dose by LC-MS/MS method. It counts as ADME, organism-based. Further details: dose 1 mg/kg, route oral, time infinity. Conditions: plasma. Summed up: as §4
Series [23] is described as follows: AUClast in cynomolgus monkey at 1 mg/kg, po administered as single dose by LC-MS/MS method. Details: time 0 - last, dose 1 mg/kg, route oral. Conditions: plasma. It counts as ADME, organism-based, Macaca fascicularis. In a few lines:
as §4

Series [24] can be described thus: AUClast in cynomolgus monkey at 0.3 mg/kg, po administered as single dose by LC-MS/MS method. The series is classed as ADME, organism-based, Macaca fascicularis. Further details: dose 0.3 mg/kg, route oral, time 0 - last. Conditions: plasma. Summed up: as §4
Series [25] in a line: AUClast in F344 rat at 3 mg/kg, po administered as single dose by LC-MS/MS method. The series is classed as ADME, organism-based. Details: time 0 - last, dose 3 mg/kg, route oral. Conditions: plasma. In a few lines:
as §4

Series [26] can be described thus: AUClast in F344 rat at 0.3 mg/kg, po administered as single dose by LC-MS/MS method. Conditions: plasma. It counts as ADME, organism-based. Further details: time 0 - last, dose 0.3 mg/kg, route oral. Summed up:
as §4

On to `C[C@H]1O[C@@H](O[C@H]2[C@H](O)[C@@H](O)[C@@H](O[14C@H]3[14C@H](O)[14CH2]N[14C@@H]3[14CH2]O)O[C@@H]2CO)[C@H](O)[C@@H](O)[C@@H]1O`, for which the Drug excretion in [1] was determined as 0.82%; in series [2] it was 77.21%; in series [3], 77.59%; in [4], 2.34%; in the series on Cynomolgus monkey it was 14.5%. For the same molecule, the Drug uptake with Ileum is on record as 33.9%; in series [5] it was 49.9%. For the same molecule, the Drug metabolism result in series [6] is reported as “metabolite_detected”; in [7], “metabolite_detected”; in the series with Plasma [8], “metabolite_not_detected”; with Plasma [9], “metabolite_not_detected”.

With `C[C@H]1O[C@@H](O[C@H]2[C@H](O)[C@@H](O)[C@@H](O[C@H]3[C@H](O)CN[C@@H]3CO)O[C@@H]2CO)[C@H](O)[C@@H](O)[C@@H]1O`, the results for the bioavailability in series [10] and in series [11] were 2.44% and 2.03%, respectively. The area under the curve AUC(0-t) in [12] came to 2000 ng·h/mL; in [23], 52 ng·h/mL; in [24], 15 ng·h/mL; in series [25], 324 ng·h/mL; in [26] it was 42.1 ng·h/mL. Also, in series [13], the half-life is 1420 min. Moreover, the concentration in series [14] peaked (Cmax) at 285 ng/mL. Moreover, the ED50 in the series on Rattus norvegicus was found to be 0.015 mg/kg. In addition, in the series on Rattus norvegicus, the inhibition result was “Dose-dependent effect”. Moreover, the Vd in series [15] was found to be 0.271 L/kg; in [16] it was 0.262 L/kg. In addition, the Tmax in series [17] was 22.5 min; in series [18], 30 min. The AUC(0-inf) in series [19] was found to be 4930 ng·h/mL; in series [20], 18800 ng·h/mL; in series [21] it was 325 ng·h/mL; in series [22] it was 115 ng·h/mL.

The term bioavailability denotes dose-corrected exposure relative to a reference, in per cent. Broadly, the AUC(0-t) is exposure summed from dosing to a finite time, without extrapolation to infinity. The term half-life denotes the time needed for the level to fall by half in the phase considered. For orientation: Cmax means the peak of the concentration-time curve. For orientation: ED50 means the dose at which the effect has come halfway, by size or by number of responders. For orientation: Tmax means the time at which the peak concentration occurs. By AUC(0-inf) is commonly meant total exposure, with the tail of the curve extrapolated.
